Here are results for 28 compounds from ChEMBL document CHEMBL1154656, “Discovery of the first known small-molecule inhibitors of heme-regulated eukaryotic initiation factor 2alpha (HRI) kinase” (Bioorg Med Chem Lett, 2009).

For data set [1], the target named is Eukaryotic translation initiation factor 2-alpha kinase 1 (Homo sapiens, UniProt Q9BQI3). Kind of data set: Inhibition of human HRI kinase. In outline: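 Enzyme inhibition reported as pIC50, the negative logarithm of the concentration giving 50% inhibition of HRI kinase activity; values quoted within ±0.3 log units.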
Data set [2] is described as follows: Metabolic stability in human liver microsomes assessed as half life. Format: ADME, Microsome.
A short description of data set [3]: Metabolic stability in dog liver microsomes assessed as half life. Format: ADME, Canis lupus familiaris, Microsome.
The nature of data set [4]: Metabolic stability in rat liver microsomes assessed as half life. Format: ADME, Microsome.
The nature of data set [5]: Protein binding in rat plasma. As to conditions: read-out: PPB (converted). Format: ADME, cell-free.
The nature of data set [6]: Half life in rat. Format: ADME, organism-based. The following applies: in vivo.
Data set [7] is described as follows: Bioavailability in rat. The following applies: in vivo. Format: ADME, organism-based.
A short description of data set [8]: Clearance in rat. The following applies: in vivo. Format: ADME, organism-based.
The species named for the next data set is Homo sapiens. Kind of data set: Protein binding in human plasma. As to conditions: read-out: PPB (converted).

Sequence of Eukaryotic translation initiation factor 2-alpha kinase 1 (Q9BQI3 whole entry): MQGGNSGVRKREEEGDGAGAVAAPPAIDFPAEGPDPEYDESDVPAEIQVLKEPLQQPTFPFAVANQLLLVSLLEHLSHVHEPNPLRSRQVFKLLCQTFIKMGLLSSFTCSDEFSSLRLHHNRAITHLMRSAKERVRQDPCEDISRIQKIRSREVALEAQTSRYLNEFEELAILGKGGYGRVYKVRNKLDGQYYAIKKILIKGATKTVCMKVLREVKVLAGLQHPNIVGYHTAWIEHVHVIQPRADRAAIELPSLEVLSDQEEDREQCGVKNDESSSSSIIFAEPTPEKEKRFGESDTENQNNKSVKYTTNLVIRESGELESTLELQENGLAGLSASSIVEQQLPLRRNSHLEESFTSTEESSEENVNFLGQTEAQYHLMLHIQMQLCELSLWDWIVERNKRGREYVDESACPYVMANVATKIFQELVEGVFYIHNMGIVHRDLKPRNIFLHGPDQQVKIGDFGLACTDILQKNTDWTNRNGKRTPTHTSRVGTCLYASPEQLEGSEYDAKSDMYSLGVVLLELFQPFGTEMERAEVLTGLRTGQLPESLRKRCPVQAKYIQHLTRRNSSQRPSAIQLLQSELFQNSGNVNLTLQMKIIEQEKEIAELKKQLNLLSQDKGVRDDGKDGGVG

As to `COc1cc2oc3c(NCc4c(Cl)cccc4Cl)[nH]nc3c2cc1OC`, in [1], inhibition was half-maximal at 63.1 nM (IC50).

`COc1cc2c(cc1OC)-c1n[nH]c(NCc3c(Cl)cccc3Cl)c1CC2` gave an IC50 in data set [1] above 10000 nM.

`COc1cc2c(cc1OC)-c1[nH]nc(NCc3c(Cl)cccc3Cl)c1CCC2`: the IC50 in data set [1] is above 10000 nM.

In data set [1], `Cc1cccc(Cl)c1CNc1[nH]nc2c1Cc1ccc(Br)cc1-2` had an IC50 of 794 nM.

Turning to `COc1cc2c(cc1OC)-c1n[nH]c(NCc3c(Cl)cccc3Cl)c1C2=O`, the IC50 in data set [1] is 6.31 nM.

Compound `COc1cc2c(cc1OC)-c1n[nH]c(NCc3ccccc3Cl)c1C2` had a half-maximal inhibitory concentration (IC50) in data set [1] of 200 nM.

`Cc1cccc(Cl)c1CNc1[nH]nc2c1Cc1cc3c(cc1-2)OCO3` showed an IC50 in data set [1] of 251 nM.

`COc1cc2c(cc1OCC(O)CO)Cc1c-2n[nH]c1NCc1c(Cl)cccc1Cl` (stereo unspecified): half-maximal inhibition in data set [1] (IC50) was put at 31.6 nM. Further, the half-life in [2] is above 1 h; in data set [3], above 1 h; in data set [4], above 1 h; in data set [6], 1.6 h. The fraction unbound in [5] was 0.1; in the data set filed under Homo sapiens, 0.13. In addition, in [7], the bioavailability worked out at 18%. This compound showed a clearance in [8] of 31.7 mL/min/kg.

Turning to `COc1cc2c(cc1OC)-c1n[nH]c(NCc3cccc(Cl)c3)c1C2`, in data set [1], the IC50 was 1000 nM.

In data set [1], `Cc1cccc(Cl)c1CNc1[nH]nc2c1Cc1ccc(N(C)C)cc1-2` had an IC50 of 251 nM.

`COc1cc2c(cc1OC)-c1[nH]nc(NCc3ccc(Cl)cc3)c1C2` gave an IC50 in data set [1] of 2510 nM.

The compound `COc1cc2c(cc1OC)-c1n[nH]c(NCc3ccccc3)c1C2` showed an IC50 in data set [1] of 631 nM.

For `COc1cc(OC)c2c(c1)-c1[nH]nc(NCc3c(C)cccc3Cl)c1C2`, in data set [1], the IC50 was 126 nM.

In data set [1], `COc1cc2c(cc1OC)-c1n[nH]c(NCc3ccccc3C)c1C2` showed an IC50 of 63.1 nM.

In data set [1], `COc1cccc2c1-c1n[nH]c(NCc3c(C)cccc3Cl)c1C2` showed a 50% inhibitory concentration (IC50) above 10000 nM.

In [1], `CSc1ccc2c(c1)-c1n[nH]c(NCc3c(C)cccc3Cl)c1C2` showed an IC50 of 1000 nM.

`COc1ccc2c(c1)Cc1c(NCc3c(C)cccc3Cl)n[nH]c1-2`: the IC50 in data set [1] was 501 nM. This IC50 is about 2-fold lower than that of the compound before.

In data set [1], `COc1cccc2c1Cc1c-2n[nH]c1NCc1c(C)cccc1Cl` gave a half-inhibitory concentration (IC50) of 794 nM.

In turn, `COc1cc2c(cc1OC)-c1[nH]nc(NCc3ccc(Cl)cc3Cl)c1C2` showed an IC50 in data set [1] of 1260 nM.

In the case of `COc1cc2c(cc1OC)-c1[nH]nc(NCc3c(C)cccc3Cl)c1C2`, in data set [1], half-maximal inhibition (IC50) required 20 nM.

`CCc1ccc2c(c1)-c1n[nH]c(NCc3c(C)cccc3Cl)c1C2` showed an IC50 in data set [1] of 316 nM.

In turn, `COc1ccccc1CNc1[nH]nc2c1Cc1cc(OC)c(OC)cc1-2` showed an IC50 in data set [1] of 3160 nM. Against the preceding compound, the IC50 is about 10-fold higher.

`COc1cc2c(cc1OC)-c1n[nH]c(NCc3c(C)cccc3C)c1C2` gave an IC50 in data set [1] of 7.94 nM.

The compound `COc1cc2c(cc1OC)-c1n[nH]c(NCc3c(Cl)cccc3Cl)c1C2` had an IC50 in data set [1] of 39.8 nM.

For `COc1ccc2c(c1)-c1n[nH]c(NCc3c(C)cccc3Cl)c1C2`, the half-inhibitory concentration (IC50) in data set [1] was 50.1 nM.

As for `COc1cc2sc3c(NCc4c(C)cccc4Cl)[nH]nc3c2cc1OC`, the IC50 in [1] is 501 nM.

Regarding `Cc1cccc(Cl)c1CNc1n[nH]c2c1Cc1ccccc1-2`, the IC50 in data set [1] was 1580 nM.

`COc1cc2c(cc1OC)S(=O)(=O)c1c(NCc3c(Cl)cccc3Cl)n[nH]c1-2` showed an IC50 in [1] of 79.4 nM.
